Source: the M2OR odorant receptor database

What was measured:
Details in all cases: stereoisomer not certain
OR10A3 (Homo sapiens) = molecular target: T1, OR10A3 (Homo sapiens) (UniProt P58181)
T1 sequence (whole entry): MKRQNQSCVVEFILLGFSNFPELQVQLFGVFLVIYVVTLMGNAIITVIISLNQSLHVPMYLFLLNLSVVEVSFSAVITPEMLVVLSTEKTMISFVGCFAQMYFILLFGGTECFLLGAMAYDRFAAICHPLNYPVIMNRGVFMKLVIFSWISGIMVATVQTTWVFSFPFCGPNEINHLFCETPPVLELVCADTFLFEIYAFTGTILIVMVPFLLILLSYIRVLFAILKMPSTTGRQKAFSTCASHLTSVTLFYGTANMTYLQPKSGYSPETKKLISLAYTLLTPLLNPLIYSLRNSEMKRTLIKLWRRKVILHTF
Summary of the method: (§1)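 Transient luciferase assays in mammalian cell lines were common, though methods varied by source. The values come from published papers and their supplementary material, with extra details from the original authors when needed. Responsive refers to a measured signal the original authors judged statistically different from baseline, and non-responsive (inactive) to the remainder.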

OR10A4 (Homo sapiens) = molecular target: T2, OR10A4 (Homo sapiens) (UniProt Q9H209)
T2 sequence (whole entry): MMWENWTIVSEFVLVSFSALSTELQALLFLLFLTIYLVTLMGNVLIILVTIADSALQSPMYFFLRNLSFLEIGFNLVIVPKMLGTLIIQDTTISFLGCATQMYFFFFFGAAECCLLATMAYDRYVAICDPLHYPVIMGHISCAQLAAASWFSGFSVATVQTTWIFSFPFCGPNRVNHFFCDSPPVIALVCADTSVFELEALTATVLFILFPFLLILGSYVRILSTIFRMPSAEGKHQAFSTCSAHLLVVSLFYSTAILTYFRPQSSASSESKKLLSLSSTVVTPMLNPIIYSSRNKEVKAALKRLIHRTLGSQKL
Summary of the method: as §1

OR10A5 (Homo sapiens) = molecular target: T3, OR10A5 (Homo sapiens) (UniProt Q9H207)
T3 sequence (whole entry): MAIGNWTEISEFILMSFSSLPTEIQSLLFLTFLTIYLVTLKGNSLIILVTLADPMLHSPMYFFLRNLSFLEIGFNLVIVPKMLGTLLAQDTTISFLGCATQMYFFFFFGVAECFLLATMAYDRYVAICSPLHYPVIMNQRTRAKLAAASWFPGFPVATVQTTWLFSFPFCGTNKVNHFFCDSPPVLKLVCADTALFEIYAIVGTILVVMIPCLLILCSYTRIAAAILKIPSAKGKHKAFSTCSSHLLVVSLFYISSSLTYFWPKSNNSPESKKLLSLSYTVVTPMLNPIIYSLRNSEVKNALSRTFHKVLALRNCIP
Summary of the method: as §1

OR10A6 (Homo sapiens) = molecular target: T4, OR10A6 (Homo sapiens) (UniProt Q8NH74)
T4 sequence (whole entry): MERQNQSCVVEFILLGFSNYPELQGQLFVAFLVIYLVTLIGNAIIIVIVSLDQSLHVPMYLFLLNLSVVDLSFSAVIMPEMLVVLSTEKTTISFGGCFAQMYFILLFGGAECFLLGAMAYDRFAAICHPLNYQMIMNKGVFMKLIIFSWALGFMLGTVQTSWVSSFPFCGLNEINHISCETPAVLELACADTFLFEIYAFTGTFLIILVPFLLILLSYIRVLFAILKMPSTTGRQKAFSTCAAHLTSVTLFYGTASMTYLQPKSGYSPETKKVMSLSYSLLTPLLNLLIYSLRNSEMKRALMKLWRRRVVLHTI
Summary of the method: as §1

OR10A7 (Homo sapiens) = molecular target: T5, OR10A7 (Homo sapiens) (UniProt Q8NGE5)
T5 sequence (whole entry): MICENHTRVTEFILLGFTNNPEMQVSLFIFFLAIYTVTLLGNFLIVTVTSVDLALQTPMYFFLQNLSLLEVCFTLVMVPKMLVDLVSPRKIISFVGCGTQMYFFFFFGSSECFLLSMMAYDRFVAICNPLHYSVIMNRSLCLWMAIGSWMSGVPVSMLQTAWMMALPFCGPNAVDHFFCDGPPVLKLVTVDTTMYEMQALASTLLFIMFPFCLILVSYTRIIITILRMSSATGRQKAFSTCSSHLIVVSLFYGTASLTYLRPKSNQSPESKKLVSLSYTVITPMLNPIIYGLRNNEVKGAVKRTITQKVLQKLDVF
Summary of the method: as §1

OR10AD1 (Homo sapiens) = molecular target: T6, OR10AD1 (Homo sapiens) (UniProt Q8NGE0)
T6 sequence (whole entry): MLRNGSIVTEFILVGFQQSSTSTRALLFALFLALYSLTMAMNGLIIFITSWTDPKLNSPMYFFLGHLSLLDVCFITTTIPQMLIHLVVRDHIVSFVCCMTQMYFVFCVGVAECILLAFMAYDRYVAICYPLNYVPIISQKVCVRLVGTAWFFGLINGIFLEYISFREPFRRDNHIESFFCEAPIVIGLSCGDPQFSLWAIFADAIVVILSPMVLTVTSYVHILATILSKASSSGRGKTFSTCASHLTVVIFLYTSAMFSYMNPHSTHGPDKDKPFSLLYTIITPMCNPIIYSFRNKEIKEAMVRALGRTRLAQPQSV
Summary of the method: as §1

OR10AG1 (Homo sapiens) = molecular target: T7, OR10AG1 (Homo sapiens) (UniProt Q8NH19)
T7 sequence (whole entry): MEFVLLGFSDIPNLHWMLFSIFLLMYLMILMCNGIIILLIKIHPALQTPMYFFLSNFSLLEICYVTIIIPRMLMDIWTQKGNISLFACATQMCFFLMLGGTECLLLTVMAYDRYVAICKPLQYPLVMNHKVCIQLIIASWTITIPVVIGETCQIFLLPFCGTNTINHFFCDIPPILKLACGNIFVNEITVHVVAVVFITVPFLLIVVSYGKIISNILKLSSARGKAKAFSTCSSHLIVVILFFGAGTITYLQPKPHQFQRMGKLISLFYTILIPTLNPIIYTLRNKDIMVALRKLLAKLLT
Summary of the method: as §1

OR10C1 (Homo sapiens) = molecular target: T8, OR10C1 (Homo sapiens) (UniProt Q96KK4)
T8 sequence (whole entry): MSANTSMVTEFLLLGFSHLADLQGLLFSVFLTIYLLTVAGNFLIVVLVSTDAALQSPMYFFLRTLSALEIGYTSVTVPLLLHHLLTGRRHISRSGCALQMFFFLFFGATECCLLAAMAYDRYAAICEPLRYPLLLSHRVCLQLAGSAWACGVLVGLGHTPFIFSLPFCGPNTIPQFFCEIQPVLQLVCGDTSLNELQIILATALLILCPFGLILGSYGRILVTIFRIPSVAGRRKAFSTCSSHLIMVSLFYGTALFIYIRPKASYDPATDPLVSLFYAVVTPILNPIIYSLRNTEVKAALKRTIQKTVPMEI
Summary of the method: as §1

OR10D3 (Homo sapiens) = molecular target: T9, OR10D3 (Homo sapiens) (UniProt Q8NH80)
T9 sequence (whole entry): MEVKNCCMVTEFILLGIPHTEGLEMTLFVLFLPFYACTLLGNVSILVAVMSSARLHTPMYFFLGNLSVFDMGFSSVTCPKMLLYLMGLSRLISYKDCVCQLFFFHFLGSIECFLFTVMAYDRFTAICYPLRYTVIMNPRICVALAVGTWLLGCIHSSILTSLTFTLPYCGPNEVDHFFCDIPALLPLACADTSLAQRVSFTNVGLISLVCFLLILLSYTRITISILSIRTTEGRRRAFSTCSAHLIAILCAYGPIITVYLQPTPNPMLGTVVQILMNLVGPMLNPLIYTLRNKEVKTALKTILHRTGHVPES
Summary of the method: as §1

Measured: odorant receptor agonist call;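 also: active if original authors judged signal statistically different from baseline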

CC1=C(O)C(=O)C(C)O1 (centres undefined)
inactive: all assays above
